In brackets after ≈: the same amount, converted by molar mass.
Experiments:
[1] = tested on: Candida albicans; assay: Antifungal activity against Candida albicans IFO 0583 assessed as growth inhibition at 200 ug/disc after 48 hrs by agar disc-diffusion method; type: functional; settings: IFO 0583, 48 h, read-out: DIZ
[2] = tested on: Pseudomonas aeruginosa; assay: Antibacterial activity against Pseudomonas aeruginosa IFO 3448 after 24 hrs by two fold dilution method; type: functional
[3] = tested on: Pseudomonas aeruginosa; assay: Antibacterial activity against Pseudomonas aeruginosa IFO 3448 assessed as growth inhibition at 200 ug/disc after 24 hrs by agar disc-diffusion method; type: functional; settings: IFO 3448, 24 h, read-out: DIZ
[4] = tested on: Escherichia coli; assay: Antibacterial activity against Escherichia coli IFO 3301 assessed as growth inhibition at 200 ug/disc after 24 hrs by agar disc-diffusion method; type: functional; settings: IFO 3301, 24 h, read-out: DIZ
[5] = tested on: Micrococcus luteus; assay: Antibacterial activity against Micrococcus luteus IFO 3232 after 24 hrs by two fold dilution method; type: functional
[6] = tested on: Micrococcus luteus; assay: Antibacterial activity against Micrococcus luteus IFO 3232 assessed as growth inhibition at 200 ug/disc after 24 hrs by agar disc-diffusion method; type: functional; settings: IFO 3232, 24 h, read-out: DIZ
[7] = tested on: Bacillus subtilis; assay: Antibacterial activity against Bacillus subtilis IFO 3007 after 24 hrs by two fold dilution method; type: functional
[8] = tested on: Bacillus subtilis; assay: Antibacterial activity against Bacillus subtilis IFO 3007 assessed as growth inhibition at 200 ug/disc after 24 hrs by agar disc-diffusion method; type: functional; settings: IFO 3007, 24 h, read-out: DIZ
[9] = tested on: Staphylococcus aureus; assay: Antibacterial activity against Staphylococcus aureus IFO 3060 after 24 hrs by two fold dilution method; type: functional
[10] = tested on: Staphylococcus aureus; assay: Antibacterial activity against Staphylococcus aureus IFO 3060 assessed as growth inhibition at 200 ug/disc after 24 hrs by agar disc-diffusion method; type: functional; settings: IFO 3060, 24 h, read-out: DIZ
[11] = tested on: Escherichia coli; assay: microbe, parasite or virus in culture; settings: IFO 3301, 24 h
[12] = tested on: Pseudomonas aeruginosa; assay: Antibacterial activity against Pseudomonas aeruginosa IFO 3448 assessed as growth inhibition at 100 ug/disc after 24 hrs by agar disc-diffusion method; type: functional
In short: (§1)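 Agar disc-diffusion on Mueller-Hinton agar. Sterile 8 mm filter-paper discs carrying 100 µg of agent were laid on the seeded agar. Plates were incubated at 37 °C, and growth-inhibition zone diameters were read after 24 h for bacteria.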

[13] = tested on: Micrococcus luteus; assay: Antibacterial activity against Micrococcus luteus IFO 3232 assessed as growth inhibition at 100 ug/disc after 24 hrs by agar disc-diffusion method; type: functional; in short: as §1
[14] = tested on: Bacillus subtilis; assay: Antibacterial activity against Bacillus subtilis IFO 3007 assessed as growth inhibition at 100 ug/disc after 24 hrs by agar disc-diffusion method; type: functional; in short: as §1
[15] = tested on: Staphylococcus aureus; assay: Antibacterial activity against Staphylococcus aureus IFO 3060 assessed as growth inhibition at 100 ug/disc after 24 hrs by agar disc-diffusion method; type: functional; in short: as §1
[16] = tested on: Escherichia coli; settings: IFO 3301, 100 ug/disc
[17] = tested on: Candida albicans; assay: Antifungal activity against Candida albicans IFO 0583 after 24 hrs by two fold dilution method; type: functional; settings: IFO 0583, 24 h
[18] = tested on: Candida albicans; assay: Antifungal activity against Candida albicans IFO 0583 assessed as growth inhibition at 100 ug/disc after 48 hrs by agar disc-diffusion method; type: functional; settings: IFO 0583, 48 h, read-out: DIZ
[19] = tested on: Escherichia coli; assay: microbe, parasite or virus in culture; settings: IFO 3301, 24 h, read-out: DIZ

Row | Compound | zone of inhibition at 200 µg/disc [1] [mm] | MIC ([2]; IFO 3448, 24 h) [µg/mL] | zone of inhibition at 200 µg/disc [3] [mm] | zone of inhibition at 200 µg/disc [4] [mm] | MIC ([5]; IFO 3232, 24 h) [µg/mL] | zone of inhibition at 200 µg/disc [6] [mm] | MIC ([7]; IFO 3007, 24 h) [µg/mL] | zone of inhibition at 200 µg/disc [8] [mm] | MIC ([9]; IFO 3060, 24 h) [µg/mL] | zone of inhibition at 200 µg/disc [10] [mm] | MIC [11] [µg/mL] | further results
1 | Cn1c(C23CC4CC(CC(C4)C2)C3)nn(CN2CCN(c3cccc(C(F)(F)F)c3)CC2)c1=S | < 10 | 8 (≈ 16.3 µM) | 21 | 19 | 4 (≈ 8.14 µM) | 28 | 0.5 (≈ 1.02 µM) | 33 | 0.5 (≈ 1.02 µM) | 30 | 16 (≈ 32.5 µM) | 
2 | GENTAMICIN |  |  |  |  |  |  |  |  |  |  |  | MIC [2]: 1 µg/mL; inhibition zone (IZ) [12]: 19 mm; MIC [5]: 2 µg/mL; inhibition zone (IZ) [13]: 18 mm; MIC [7]: 2 µg/mL; inhibition zone (IZ) [14]: 25 mm; MIC [9]: 2 µg/mL; inhibition zone (IZ) [15]: 26 mm; IZ [16]: 20 mm
3 | COc1ccccc1N1CCN(Cn2nc(C34CC5CC(CC(C5)C3)C4)n(/N=C/c3ccccc3O)c2=S)CC1 | < 10 |  | 12 | 18 | 2 (≈ 3.58 µM) | 25 | 0.5 (≈ 0.895 µM) | 33 | 0.5 (≈ 0.895 µM) | 28 | 8 (≈ 14.3 µM) | 
4 | Clc1ccccc1C(c1ccccc1)(c1ccccc1)n1ccnc1 [CLOTRIMAZOLE] |  |  |  |  |  |  |  |  |  |  |  | MIC [17]: 2 µg/mL (≈ 5.8 µM); zone of inhibition at 100 µg/disc [18]: 21 mm
5 | CC1(C)S[C@@H]2[C@H](NC(=O)[C@H](N)c3ccccc3)C(=O)N2[C@H]1C(=O)O [AMPICILLIN] |  | 2 (≈ 5.72 µM) |  |  | 2 (≈ 5.72 µM) |  | 0.5 (≈ 1.43 µM) |  | 2 (≈ 5.72 µM) |  |  | zone of inhibition at 100 µg/disc ([12]; IFO 3448, 24 h, read-out: DIZ): 16 mm; zone of inhibition at 100 µg/disc ([13]; IFO 3232, 24 h, read-out: DIZ): 19 mm; zone of inhibition at 100 µg/disc ([14]; IFO 3007, 24 h, read-out: DIZ): 21 mm; zone of inhibition at 100 µg/disc ([15]; IFO 3060, 24 h, read-out: DIZ): 23 mm; zone of inhibition at 100 µg/disc [19]: 17 mm
6 | COc1ccccc1N1CCN(Cn2nc(C34CC5CC(CC(C5)C3)C4)n(/N=C/c3ccc(O)cc3)c2=S)CC1 | < 10 |  | 14 | 16 | 16 (≈ 28.6 µM) | 18 | 1 (≈ 1.79 µM) | 29 | 1 (≈ 1.79 µM) | 30 |  | 

From ChEMBL document CHEMBL2424616, “Synthesis and antimicrobial activity of novel 5-(1-adamantyl)-2-aminomethyl-4-substituted-1,2,4-triazoline-3-thiones” (2013)
